From ChEMBL document CHEMBL1122723, “Potential antitumor agents: synthesis and biological properties of aliphatic amino acid 9-hydroxyellipticinium derivatives” (1984)

Tests used:
Nucleic Acid = test: Apparent binding constant (Kapp) for calf thymus DNA was measured by competition with ethidium bromide; assay type: nucleic-acid assay; conditions: Bos taurus
How it was run: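 Calf thymus DNA binding measured by ethidium bromide competition in 0.2 M Tris-HCl buffer, pH 7.40. Apparent binding constants were derived from Scatchard plots.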

Escherichia coli = test: Compound was evaluated for the effective dose, as compared to controls against Escherichia coli BL 101; assay type: functional; conditions: read-out: ED50 (the source's name)
How it was run: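 Bacteriostatic test on E. coli BL 101, a quaternary-ammonium-sensitive strain, and on Salmonella typhimurium TA 98. Inocula from master plates were grown overnight at 37 °C and diluted 1000-fold in the same medium. Cultures were shaken at 37 °C, with drugs added after 2 h of growth at graded concentrations. Growth was followed by turbidity at 650 nm. ED50 is the dose halving growth rate versus controls, from a regression of % inhibition on log dose.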

L1210 = test: Dose that reduces the L1210 leukemia cell growth in vitro by 50% after 48 hr as compared to controls; assay type: functional; conditions: Mus musculus, L1210, 48 h; read-out: ID50 (the source's name)
How it was run: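 L1210 leukemia cells were grown in vitro with graded drug doses for 48 h. ID50 is the dose that reduces cell growth by 50% versus controls, read from a regression line of % growth inhibition against log dose. 50% inhibition corresponds to a twofold increase in generation time.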

Mus musculus [1] = test: Percent Increase in life span (ILS) over controls (10e5 L1210 leukemia cells) at LD0/2 by ip administration of the drug into mouse (single injection 2 hr after cell grafting); assay type: functional
How it was run: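 DBA/2 mice were inoculated with 10⁵ L1210 cells and then given one intraperitoneal dose at LD0/2, the LD0 being the highest nonlethal single ip dose. Life span was compared with untreated controls as ILS = (T − C)/C × 100. ILS > 25% was counted as a significant antitumor effect.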

Mus musculus [2] = test: Compound tested in vivo for highest […] administered intraperitoneally that reduces the L1210 leukemia cell growth; assay type: functional
How it was run: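 Highest nonlethal dose (LD0) found for each compound after one intraperitoneal injection into DBA/2 mice.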

Salmonella typhimurium = test: Compound was evaluated for the effective dose, as compared to controls against Salmonella typhimurium TA98; conditions: read-out: ED50 (the source's name)

Row | SMILES | K app (Nucleic Acid) | EC50 (Escherichia coli) | IC50 (L1210) | ILS (Mus musculus [1]) | LD0 (Mus musculus [2]) | EC50 (Salmonella typhimurium)
1 | Cc1c2cc[n+](C)cc2c(C)c2c1[nH]c1ccc(O)c(/N=C(/C(=O)O)C(C)C)c12 | 210000 M⁻¹ | 0.18 µM | 0.31 µM | 31.5 | 15 mg/kg | 1.65 µM
2 | Cc1c2cc[n+](C)cc2c(C)c2c1[nH]c1ccc(O)cc12 [ELLIPTINIUM] | 1.3e+06 M⁻¹ | 3.55 µM | 0.05 µM | 53 | 5 mg/kg | –
3 | C/C(=N\c1c(O)ccc2[nH]c3c(C)c4cc[n+](C)cc4c(C)c3c12)C(=O)O | 470000 M⁻¹ | 1.95 µM | 0.2 µM | 23 | 20 mg/kg | 50.3 µM
4 | Cc1c2cc[n+](C)cc2c(C)c2c1[nH]c1ccc(O)c(/N=C/C(=O)O)c12 | 80000 M⁻¹ | 3.15 µM | 0.54 µM | 0 | 20 mg/kg | 100 µM
5 | Cc1c2cc[n+](C)cc2c(C)c2c1[nH]c1ccc(O)c(/N=C(\CC(C)C)C(=O)O)c12 | 260000 M⁻¹ | 0.76 µM | 0.28 µM | 35 | 10 mg/kg | 2.35 µM
6 | Cc1c2cc[n+](C)cc2c(C)c2c1[nH]c1ccccc12 | 230000 M⁻¹ | – | – | 22 | 12.5 mg/kg | –
